Experimental data taken from ChEMBL document CHEMBL1129453, “3-amino-3,4-dihydro-2H-1-benzopyran derivatives as 5-HT1A receptor ligands and potential anxiolytic agents. 2. Synthesis and quantitative structure-activity relationship studies of spiro[pyrrolidine- and piperidine-2,3'(2'H)-benzopyrans]” (J Med Chem, 1996).

Key:
[1] = molecular target: T1, 5-hydroxytryptamine receptor 1A (Rattus norvegicus, UniProt P19327); experiment: Binding affinity to 5-hydroxytryptamine 1A receptor in rat hippocampus membranes,3H-8-OH-DPAT and buspirone for nonspecific binding (NSB); assay type: cell membranes
T1 sequence (P19327 whole entry): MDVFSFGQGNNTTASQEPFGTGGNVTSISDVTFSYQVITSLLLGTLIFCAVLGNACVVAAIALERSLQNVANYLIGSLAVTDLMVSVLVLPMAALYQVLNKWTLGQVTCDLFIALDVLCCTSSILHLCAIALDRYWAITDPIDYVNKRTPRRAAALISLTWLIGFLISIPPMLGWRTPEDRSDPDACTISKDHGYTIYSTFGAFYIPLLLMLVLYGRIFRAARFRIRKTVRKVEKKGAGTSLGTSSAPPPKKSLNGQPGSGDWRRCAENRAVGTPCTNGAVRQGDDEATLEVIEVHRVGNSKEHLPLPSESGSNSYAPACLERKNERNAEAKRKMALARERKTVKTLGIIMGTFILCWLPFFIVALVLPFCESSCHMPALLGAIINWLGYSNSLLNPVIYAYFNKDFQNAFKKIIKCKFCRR

[2] = Binding affinity to 5-hydroxytryptamine 2 receptor using calf frontal cortex, [3H]- ketanserin, and spiperone for NSB; design: species or system Bos taurus
Outline: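 Calf frontal cortex; [3H]ketanserin near its KD; nonspecific binding with spiperone. Competition binding; IC50 = concentration inhibiting 50% of specific binding.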

[3] = molecular target: T2, Serotonin 3 receptor (5HT3) (Mus musculus, UniProt Q9JHJ5+P23979); experiment: Displacement of [3H]-BRC 36694 from 5-hydroxytryptamine 3 receptor in NG108-15 cells; assay type: cell-based
T2 sequence (Q9JHJ5 whole entry): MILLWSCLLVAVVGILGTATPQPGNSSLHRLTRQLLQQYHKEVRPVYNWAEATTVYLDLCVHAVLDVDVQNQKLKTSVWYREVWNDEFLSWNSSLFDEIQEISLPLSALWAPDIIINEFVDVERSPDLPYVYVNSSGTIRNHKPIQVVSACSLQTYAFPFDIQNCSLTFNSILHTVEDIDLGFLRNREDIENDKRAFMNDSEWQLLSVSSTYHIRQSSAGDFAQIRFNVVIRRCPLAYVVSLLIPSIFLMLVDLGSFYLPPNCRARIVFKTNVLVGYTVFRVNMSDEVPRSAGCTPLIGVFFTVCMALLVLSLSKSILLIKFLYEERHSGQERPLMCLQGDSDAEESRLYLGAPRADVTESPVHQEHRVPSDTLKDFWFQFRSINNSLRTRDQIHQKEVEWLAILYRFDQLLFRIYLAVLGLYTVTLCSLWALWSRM
T2 sequence (P23979 whole entry): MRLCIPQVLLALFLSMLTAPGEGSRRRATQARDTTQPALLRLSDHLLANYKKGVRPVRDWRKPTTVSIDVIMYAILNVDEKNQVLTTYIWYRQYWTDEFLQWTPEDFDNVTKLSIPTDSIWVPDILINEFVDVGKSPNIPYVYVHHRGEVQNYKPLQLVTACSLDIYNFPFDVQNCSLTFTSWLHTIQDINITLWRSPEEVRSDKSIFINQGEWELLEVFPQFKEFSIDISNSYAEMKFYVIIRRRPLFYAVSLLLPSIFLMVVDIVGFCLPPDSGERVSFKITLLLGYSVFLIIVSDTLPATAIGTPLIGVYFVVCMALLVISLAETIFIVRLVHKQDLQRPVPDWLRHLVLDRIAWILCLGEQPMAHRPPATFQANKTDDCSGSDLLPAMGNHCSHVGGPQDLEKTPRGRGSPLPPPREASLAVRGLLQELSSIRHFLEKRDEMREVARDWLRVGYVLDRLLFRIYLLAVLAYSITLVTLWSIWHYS
Outline: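 NG108-15 cells; [3H]-BRC 36694 at approximately its KD; ICS 205930 for nonspecific binding. Competition binding expressed as IC50 against specific binding.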

[4] = molecular target: T3, 5-hydroxytryptamine receptor 1B (Rattus norvegicus, UniProt P28564); experiment: Binding affinity to 5-HT1B receptors using rat cortex+striatum + globus pallidus,[3H]-5-OH-tryptamine, and serotonin for NSB
T3 sequence (P28564 whole entry): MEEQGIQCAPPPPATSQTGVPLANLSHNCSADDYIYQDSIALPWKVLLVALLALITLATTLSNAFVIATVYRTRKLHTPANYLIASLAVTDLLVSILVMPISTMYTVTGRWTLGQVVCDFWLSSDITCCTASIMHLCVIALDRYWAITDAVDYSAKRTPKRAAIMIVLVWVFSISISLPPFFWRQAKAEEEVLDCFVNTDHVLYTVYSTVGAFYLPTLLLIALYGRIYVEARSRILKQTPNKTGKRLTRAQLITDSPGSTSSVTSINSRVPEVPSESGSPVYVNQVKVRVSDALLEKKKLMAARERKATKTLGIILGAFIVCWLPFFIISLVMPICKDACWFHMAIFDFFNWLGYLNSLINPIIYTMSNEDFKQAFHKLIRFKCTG
Outline: (§1)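 Membranes from rat cortex plus striatum plus globus pallidus; [3H]-5-OH-tryptamine as radioligand at roughly its KD; serotonin defines nonspecific binding. Competition binding; IC50 taken as concentration inhibiting 50% of specific binding.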

[5] = molecular target: T1, 5-hydroxytryptamine receptor 1A; experiment: Compound was evaluated for binding affinity on 5-hydroxytryptamine 1A receptor in rat hippocampus membranes,3H-8-OH-DPAT and buspirone for nonspecific binding; assay type: cell membranes
Outline: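 Rat hippocampal membranes in competition binding against [³H]-8-OH-DPAT, with the radioligand at roughly its KD. […] IC50 was taken as the concentration inhibiting 50% of specific binding.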

D(2) dopamine receptor = D(2) dopamine receptor (Bos taurus, UniProt P20288); experiment: Displacement of [3H]SDZ-205-501 from Dopamine receptor D2 in calf caudate nucleus.
Chain of D(2) dopamine receptor (P20288 whole entry): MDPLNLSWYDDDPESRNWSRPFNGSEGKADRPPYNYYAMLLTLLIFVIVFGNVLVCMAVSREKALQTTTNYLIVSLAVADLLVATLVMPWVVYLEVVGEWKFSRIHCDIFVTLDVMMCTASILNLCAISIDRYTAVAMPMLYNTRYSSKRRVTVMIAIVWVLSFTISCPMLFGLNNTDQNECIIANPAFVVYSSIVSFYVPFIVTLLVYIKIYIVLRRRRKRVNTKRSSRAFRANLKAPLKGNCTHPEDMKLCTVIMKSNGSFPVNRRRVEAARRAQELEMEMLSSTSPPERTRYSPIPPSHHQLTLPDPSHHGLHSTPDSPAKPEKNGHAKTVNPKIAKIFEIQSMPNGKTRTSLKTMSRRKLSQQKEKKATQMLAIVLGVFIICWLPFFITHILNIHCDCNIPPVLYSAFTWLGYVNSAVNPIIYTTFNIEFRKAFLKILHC
Outline: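 Calf caudate nucleus; [3H]SDZ205-501 near its KD; butaclamol for nonspecific binding. Competition binding; IC50 for 50% inhibition of specific binding.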

[6] = Displacement of [3H]raclopride from Dopamine receptor […] of calf striatum; design: species or system Bos taurus
Outline: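 Calf striatum; [3H]raclopride at about its KD; haloperidol for nonspecific binding. Competition assay reporting IC50 (50% inhibition of specific binding).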

[7] = molecular target: T3, 5-hydroxytryptamine receptor 1B; experiment: Compound was evaluated for binding affinity on 5-HT1B receptors using rat cortex+striatum+ globus pallidus,[ 3H]-5-OH-tryptamine, and serotonin for NSB.; assay type: tissue-based; outline: as §1
Rattus norvegicus [8] = species on record: Rattus norvegicus; experiment: Effect of enantiomeric compound on adenylate cyclase activity in rat hippocampus at 10e-7 M; assay type: functional
Outline: (§2)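 Rat hippocampal membranes incubated 20 min at 30 °C with forskolin 10 μM, [α-32P]ATP 0.1 μM and test compound. Activity measured as conversion to [32P]cAMP (nM/mg protein/20 min), given as % of control. Mean ± standard error of three determinations in two experiments; Student's t-test versus 100%, p < 0.05.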

Rattus norvegicus [9] = species on record: Rattus norvegicus; experiment: Effect of compound on Forskolin-Activated Adenylate Cyclase in Rat Hippocampi at 0 M conc; assay type: functional; outline: as §2
Rattus norvegicus [10] = species on record: Rattus norvegicus; experiment: Effect of compound on Forskolin-Activated Adenylate Cyclase in Rat Hippocampi at 10e-10 M conc; assay type: functional; outline: as §2
Rattus norvegicus [11] = species on record: Rattus norvegicus; experiment: Effects of enantiomeric compound on adenylate cyclase activity in rat hippocampus at 1 micro M conc; assay type: functional; outline: as §2
Rattus norvegicus [12] = species on record: Rattus norvegicus; experiment: Effect of compound on Forskolin-Activated Adenylate Cyclase in Rat Hippocampi at 10e-8 M conc (p<0.05); assay type: functional; outline: as §2
Rattus norvegicus [13] = species on record: Rattus norvegicus; experiment: Effects of enantiomeric compound on adenylate cyclase activity in rat hippocampus; assay type: functional; outline: as §2
Rattus norvegicus [14] = species on record: Rattus norvegicus; experiment: Effect of compound on Forskolin-Activated Adenylate Cyclase in Rat Hippocampi at 10e-6 M conc; assay type: functional; outline: as §2
Rattus norvegicus [15] = species on record: Rattus norvegicus; experiment: Effect of compound on Forskolin-Activated Adenylate Cyclase in Rat Hippocampi at 10e-7 M conc; assay type: functional; outline: as §2
Rattus norvegicus [16] = species on record: Rattus norvegicus; experiment: Effect of compound on Forskolin-Activated Adenylate Cyclase in Rat Hippocampi at 10e-9 M conc; assay type: functional; outline: as §2
Rattus norvegicus [17] = species on record: Rattus norvegicus; experiment: Effects of enantiomeric compound on adenylate cyclase activity in rat hippocampus at 10e-5 M; assay type: functional; outline: as §2
Rattus norvegicus [18] = species on record: Rattus norvegicus; experiment: Effects of enantiomeric compound on adenylate cyclase activity in rat hippocampus at 10e-8 M; assay type: functional; outline: as §2
Rattus norvegicus [19] = species on record: Rattus norvegicus; experiment: Effects of enantiomeric compound on adenylate cyclase activity in rat hippocampus at 10e-6 M; assay type: functional; outline: as §2
Rattus norvegicus [20] = species on record: Rattus norvegicus; experiment: Effects of enantiomeric compound on adenylate cyclase activity in rat hippocampus at 10e-7 M; assay type: functional; outline: as §2
Rattus norvegicus [21] = species on record: Rattus norvegicus; experiment: Effects of enantiomeric compound on adenylate cyclase activity in rat hippocampus at 1 uM; assay type: functional; outline: as §2

Structure (SMILES)	IC50 [1] [µM]	IC50 [2] [µM]	IC50 [3] [µM]	IC50 [4] [µM]	IC50 (D(2) dopamine receptor) [µM]	IC50 [6] [µM]	other results
COc1cccc2c1CC1(CCC(=O)N1)CO2 (stereo not drawn)	4.37	> 100	> 100	> 10	–	–	–
CCCN1CCCC12COc1cccc(O)c1C2 (stereo not drawn)	–	364	7.93	> 100	71.4	> 1000	IC50 [5]: 0.0385 µM
CCCN1CCCC12COc1ccccc1C2 (stereo not drawn)	1.3	233	14.5	> 1000	–	–	–
CCCN1CCCCC12COc1cccc(OC)c1C2 (stereo not drawn)	0.42	41.4	14.9	69.1	14.7	100	–
COc1cccc2c1CC1(CCCN1)CO2 (stereo not drawn)	0.298	71.4	10.2	4.4	–	–	–
CCCN(CCC)C1COc2cccc(OC)c2C1 (stereo not drawn)	–	60	–	–	–	–	–
COc1cccc2c1CC1(CCCCN1CCCCNC(=O)c1ccc(F)cc1)CO2 (stereo not drawn)	0.0628	8.39	66.5	–	4.3	38.3	IC50 [7]: 11.2 µM
CCCN1CCCC12COc1cccc(OC)c1C2 (stereo not drawn)	0.0746	112	3.59	11	6.55	120	–
COc1cccc2c1CC1(CCCN1CCCCN1C(=O)CC3(CCCC3)CC1=O)CO2 (racemic)	–	–	–	–	–	–	Effect (Rattus norvegicus [8]): 80%
CCCN(CCCCN1C(=O)CC2(CCCC2)CC1=O)C1COc2cccc(OC)c2C1 (single isomer, unassigned; (+))	–	3	–	–	0.02	–	–
COc1cccc2c1CC1(CCCN1CCCCN1C(=O)CC3(CCCC3)CC1=O)CO2 (single isomer, unassigned; (-))	–	13.9	10.6	31.1	11.3	23.3	Effect (Rattus norvegicus [17]): 81%; Effect (Rattus norvegicus [13]): 101%; Effect (Rattus norvegicus [18]): 98%; Effect (Rattus norvegicus [19]): 86%; Effect (Rattus norvegicus [20]): 92%; Effect (Rattus norvegicus [21]): 101%
CCCN(CCCCN1C(=O)CC2(CCCC2)CC1=O)C1COc2cccc(OC)c2C1 (stereo in doubt; 2)	–	1	–	–	–	–	–
CCCN(CCC)C1CCc2cccc(O)c2C1 (stereo not drawn) [8-OH-DPAT]	–	49	–	–	–	–	–
O=C1CC2(CCCC2)CC(=O)N1CCCCN1CCN(c2ncccn2)CC1 [BUSPIRONE]	–	10	–	–	–	270	–

Continued, in another order:

IC50 [1] [µM]	IC50 [2] [µM]	IC50 [3] [µM]	IC50 [4] [µM]	IC50 (D(2) dopamine receptor) [µM]	IC50 [6] [µM]	Structure (SMILES)	other results
0.101	67.3	3.97	2.7	–	–	CCCN1CCCC12COc1cccc(OCCCCN3C(=O)CC4(CCCC4)CC3=O)c1C2 (stereo not drawn)	–
81.4	> 100	> 100	246	–	–	COc1cccc2c1CC1(CCCN1C(C)=O)CO2 (stereo not drawn)	–
0.178	5.95	12.5	3.8	–	–	O=C1CC2(CCCC2)CC(=O)N1CCCCN1CCCC12COc1ccccc1C2 (stereo not drawn)	–
0.068	21.1	118	51.1	4.22	38	COc1cccc2c1CC1(CCCCN1CCCCNS(=O)(=O)c1ccc(C)cc1)CO2 (stereo not drawn)	–
14.2	793	> 100	> 100	–	–	CCCN1C(=O)CCC12COc1cccc(OC)c1C2 (stereo not drawn)	–
0.00881	2.91	41.4	2.21	2.84	23.4	COc1cccc2c1CC1(CCCCN1CCCCN1C(=O)CC3(CCCC3)CC1=O)CO2 (stereo not drawn)	–
0.00672	0.886	12.1	1.3	1.31	22.4	COc1cccc2c1CC1(CCCN1CCCCN1C(=O)CC3(CCCC3)CC1=O)CO2 (single isomer, unassigned; (+))	Effect (Rattus norvegicus [9]): 100%; Effect (Rattus norvegicus [10]): 97%; Effect (Rattus norvegicus [11]): 79%; Effect (Rattus norvegicus [12]): 88%; Effect (Rattus norvegicus [13]): 98%; Effect (Rattus norvegicus [14]): 82%; Effect (Rattus norvegicus [15]): 84%; Effect (Rattus norvegicus [16]): 91%
–	5	–	–	–	–	CCCN(CCCCN1C(=O)CC2(CCCC2)CC1=O)C1COc2cccc(OC)c2C1 (single isomer, unassigned; (-))	–
0.0106	6.61	30.7	3.8	–	–	COc1cccc2c1CC1(CCCN1CCCCN1C(=O)CC3(CCCC3)CC1=O)CO2 (stereo in doubt; 11a)	–
–	7.5	–	–	–	–	O=C1c2ccccc2S(=O)(=O)N1CCCCN1CCN(c2ncccn2)CC1 [IPSAPIRONE]	–
